From ChEMBL document CHEMBL1121416, “Synthesis of potential inhibitors of hypoxanthine-guanine phosphoribosyltransferase for testing as antiprotozoal agents. 1. 7-Substituted 6-oxopurines” (J Med Chem, 1980)

Experiments:
[1] = target: T1, Hypoxanthine-guanine phosphoribosyltransferase (Homo sapiens) (UniProt P00492); assay: Ability to inhibit hypoxanthine-guanine phosphoribosyltransferase in crude extracts of H.Ep.-2 cells.
T1 sequence (whole entry): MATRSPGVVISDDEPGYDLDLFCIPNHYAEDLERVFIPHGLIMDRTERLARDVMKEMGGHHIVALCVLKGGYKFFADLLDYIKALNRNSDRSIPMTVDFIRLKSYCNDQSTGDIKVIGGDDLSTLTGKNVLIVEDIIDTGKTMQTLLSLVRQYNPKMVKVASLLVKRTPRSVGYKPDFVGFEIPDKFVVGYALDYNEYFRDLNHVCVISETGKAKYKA

Plasmodium berghei = assay: Activity against Plasmodium berghei in mice (Mus musculus); type: functional, organism-based
In short: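 Mice infected with P. berghei; survival time (life span) of treated mice was the read-out.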
Further: test concentration or dose not given here.

Row | SMILES | Activity [1] | Activity (Plasmodium berghei)
1 | Nc1nc(O)c2c(n1)nc(Cl)n2CCCl | No inhibition | Not significant
2 | Nc1nc(O)c2c(ncn2Cc2cccc(NC(=O)c3ccc(Cl)cc3)c2)n1 | No inhibition | Not significant
3 | Nc1nc(O)c2c(ncn2Cc2ccc(NC(=O)c3ccc(Cl)cc3)cc2)n1 | No inhibition | Not significant
4 | Nc1nc(O)c2c(ncn2CC(O)CNC(=O)c2cccc(S(=O)(=O)F)c2)n1 (stereo not drawn) | No inhibition | Not significant
5 | Nc1nc(O)c2c(ncn2Cc2ccc([N+](=O)[O-])cc2)n1 | No inhibition | Not significant
6 | Nc1nc(O)c2c(ncn2CCNC(=O)CBr)n1 | No inhibition | Not significant
7 | Nc1nc(O)c2c(ncn2CC(O)CNC(=O)c2ccc(S(=O)(=O)F)cc2)n1 (stereo not drawn) | No inhibition | Not significant
8 | Nc1nc(O)c2c(ncn2Cc2cccc(NC(=O)CBr)c2)n1 | No inhibition | Not significant
9 | O=C(Nc1ccc(Cn2cnc3ncnc(O)c32)cc1)c1cccc(S(=O)(=O)F)c1 | No inhibition | Not significant
10 | NCCn1cnc2nc(N)nc(O)c21 | No inhibition | Not significant
11 | O=[N+]([O-])c1ccc(Cn2cnc3ncnc(O)c32)cc1 | No inhibition | Not significant
12 | Nc1nc(O)c2c(ncn2CC=O)n1 | No inhibition | Not significant
13 | [N-]=[N+]=NCC(O)Cn1cnc2nc(N)nc(O)c21 (stereo not drawn) | No inhibition | Not significant
14 | NCC(O)Cn1cnc2nc(N)nc(O)c21 (stereo not drawn) | No inhibition | Not significant
15 | Nc1ccc(Cn2cnc3ncnc(O)c32)cc1 | No inhibition | Not significant
16 | Nc1nc(O)c2c(ncn2CC(O)CN2C(=O)c3ccccc3C2=O)n1 (stereo not drawn) | No inhibition | Not significant
17 | OCC(O)Cn1cnc2ncnc(O)c21 (stereo not drawn) | No inhibition | Not significant
18 | Nc1nc(O)c2c(ncn2Cc2cccc(NC(=O)c3cccc(S(=O)(=O)F)c3)c2)n1 | No inhibition | Not significant
19 | Nc1nc(O)c2c(ncn2CCNC(=O)c2ccc(S(=O)(=O)F)cc2)n1 | No inhibition | Not significant
20 | Nc1ccc(Cn2cnc3nc(N)nc(O)c32)cc1 | No inhibition | Not significant
21 | CC(=O)OC[C@H]1O[C@@H](N2C=NC3C(=O)N=C(N)N=C32)[C@H](OC(C)=O)[C@@H]1OC(C)=O (stereo partly drawn) | No inhibition | Not significant
22 | Nc1nc(O)c2c(ncn2CCCS(=O)(=O)O)n1 | No inhibition | Not significant
23 | O=C(Nc1ccc(Cn2cnc3ncnc(O)c32)cc1)c1ccc(S(=O)(=O)F)cc1 | No inhibition | Not significant
24 | Nc1nc(O)c2c(ncn2CCCl)n1 | No inhibition | Not significant
25 | O=C(Nc1ccc(Cn2cnc3ncnc(O)c32)cc1)c1ccc(Cl)cc1 | No inhibition | Not significant

Row | SMILES | Activity [1] | Activity (Plasmodium berghei)
26 | CCOC(=O)/C=C/Cn1cnc2nc(N)nc(O)c21 | No inhibition | Not significant
27 | Nc1nc(O)c2c(ncn2CC(O)CNC(=O)CBr)n1 (stereo not drawn) | No inhibition | Not significant
28 | Nc1nc(O)c2c(ncn2Cc2ccc(NC(=O)c3cccc(S(=O)(=O)F)c3)cc2)n1 | No inhibition | Not significant
29 | Nc1nc(O)c2c(ncn2CCO)n1 | No inhibition | Not significant
30 | Nc1nc(O)c2c(n1)[n+](C1O[C@H](CO)[C@@H](O)[C@H]1O)cn2CCO (stereo partly drawn) | No inhibition | Not significant
31 | O=C(CBr)Nc1ccc(Cn2cnc3ncnc(O)c32)cc1 | No inhibition | Not significant
32 | Nc1nc(O)c2c(ncn2CC(O)CNC(=O)c2ccc(Cl)cc2)n1 (stereo not drawn) | No inhibition | Not significant
33 | O=[N+]([O-])c1cccc(Cn2cnc3ncnc(O)c32)c1 | No inhibition | Not significant
34 | Nc1nc(O)c2c(ncn2Cc2cccc([N+](=O)[O-])c2)n1 | No inhibition | Not significant
35 | Nc1cccc(Cn2cnc3nc(N)nc(O)c32)c1 | No inhibition | Not significant
36 | Oc1ncnc2ncn(CC(O)CCl)c12 (stereo not drawn) | No inhibition | Not significant
37 | Nc1nc(O)c2c(ncn2CC(O)CO)n1 (stereo not drawn) | No inhibition | Not significant
38 | Nc1cccc(Cn2cnc3ncnc(O)c32)c1 | No inhibition | Not significant
39 | CC(=O)OCC1OC([n+]2cn(CCO)c3c(O)nc(N)nc32)C(OC(C)=O)C1OC(C)=O (stereo not drawn) | No inhibition | Not significant
40 | Nc1nc(O)c2c(ncn2Cc2cccc(NC(=O)c3ccc(S(=O)(=O)F)cc3)c2)n1 | No inhibition | Not significant
41 | OCCn1cnc2ncnc(O)c21 | No inhibition | Not significant
42 | Nc1nc(O)c2c(ncn2CCNC(=O)c2cccc(S(=O)(=O)F)c2)n1 | No inhibition | Not significant
43 | O=C1c2ccccc2C(=O)N1CC(O)Cn1cnc2ncnc(O)c21 (stereo not drawn) | No inhibition | Not significant
44 | Nc1nc(O)c2c(ncn2CC(O)CCl)n1 (stereo not drawn) | No inhibition | Not significant
45 | Nc1nc2c(ncn2[C@@H]2O[C@H](CO)[C@@H](O)[C@H]2O)c(=O)[nH]1 | No inhibition | Not significant
46 | Nc1nc(O)c2c(ncn2Cc2ccc(NC(=O)c3ccc(S(=O)(=O)F)cc3)cc2)n1 | No inhibition | Not significant
47 | Nc1nc(O)c2c(ncn2CCNC(=O)c2ccc(Cl)cc2)n1 | No inhibition | Not significant
48 | [N-]=[N+]=NCCn1cnc2nc(N)nc(O)c21 | No inhibition | Not significant
49 | Nc1nc(O)c2c(ncn2Cc2ccc(NC(=O)CBr)cc2)n1 | No inhibition | Not significant
